pIC50: −log10 of the molar value.
Assays:
Coagulation factor X = Coagulation factor X (Homo sapiens, UniProt P00742); assay: Inhibitory concentration against Coagulation factor X
Rattus norvegicus = species on record: Rattus norvegicus; assay: Anticoagulant activity in vitro was evaluated by prolongation rate of prothrombin time; type: functional
[1] = Anticoagulant activity in vitro was evaluated with plasma clotting time doubling concentration for prothrombin time; type: functional, Homo sapiens
Prothrombin = Prothrombin (Homo sapiens, UniProt P00734); assay: Concentration required to inhibit thrombin activity by 50%
[2] = target: Coagulation factor X (Rattus norvegicus) (UniProt Q63207); assay: Ex-vivo inhibitory activity against factor Xa of rat blood after 1 hr of peroral administration of 30 mg/kg; type: organism-based; design: dose 30 mg/kg; conditions: at 30 mg/kg
Sequence of Coagulation factor X (Rattus norvegicus) (Q63207 41-180 limits assumed): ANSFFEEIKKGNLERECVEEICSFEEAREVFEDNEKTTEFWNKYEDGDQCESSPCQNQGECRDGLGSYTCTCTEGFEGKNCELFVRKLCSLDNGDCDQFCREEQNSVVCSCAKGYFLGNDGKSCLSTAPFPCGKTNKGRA
Sequence of Coagulation factor X (Rattus norvegicus) (Q63207 232-482 limits assumed): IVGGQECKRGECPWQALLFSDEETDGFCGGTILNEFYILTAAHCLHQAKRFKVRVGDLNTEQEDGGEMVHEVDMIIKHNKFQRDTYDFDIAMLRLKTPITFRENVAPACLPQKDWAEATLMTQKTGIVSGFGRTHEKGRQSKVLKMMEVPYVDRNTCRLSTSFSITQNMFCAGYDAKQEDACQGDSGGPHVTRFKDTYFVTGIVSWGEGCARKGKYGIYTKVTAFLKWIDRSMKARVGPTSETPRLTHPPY
Procedure, shortened: (§1)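 Fasted male Wistar rats received compound orally by stomach tube in 0.5% methylcellulose; controls got vehicle. Under halothane anesthesia, citrated blood was drawn at the stated time and platelet-poor plasma prepared. Plasma anti-fXa activity was measured chromogenically in Tris/NaCl/BSA buffer, pH 7.4, as 1 − sample OD/min ÷ control OD/min.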

[3] = target: Coagulation factor X (Rattus norvegicus) (UniProt Q63207); assay: Ex-vivo inhibitory activity against factor Xa of rat blood after 3h of peroral administration of 30 mg/kg; type: organism-based; design: dose 30 mg/kg; conditions: at 30 mg/kg; procedure, shortened: as §1
[4] = target: Coagulation factor X (Rattus norvegicus) (UniProt Q63207); assay: Ex-vivo inhibitory activity against factor Xa of rat blood after 6 hr of peroral administration of 30 mg/kg; type: organism-based; design: dose 30 mg/kg; conditions: at 30 mg/kg; procedure, shortened: as §1

Sequence of Coagulation factor X (P00742 41-179 limits assumed): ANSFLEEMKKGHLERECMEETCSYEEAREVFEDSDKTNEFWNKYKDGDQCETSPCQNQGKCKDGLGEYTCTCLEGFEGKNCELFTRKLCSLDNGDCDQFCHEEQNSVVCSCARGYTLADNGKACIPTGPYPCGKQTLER
Sequence of Coagulation factor X (P00742 235-488 limits assumed): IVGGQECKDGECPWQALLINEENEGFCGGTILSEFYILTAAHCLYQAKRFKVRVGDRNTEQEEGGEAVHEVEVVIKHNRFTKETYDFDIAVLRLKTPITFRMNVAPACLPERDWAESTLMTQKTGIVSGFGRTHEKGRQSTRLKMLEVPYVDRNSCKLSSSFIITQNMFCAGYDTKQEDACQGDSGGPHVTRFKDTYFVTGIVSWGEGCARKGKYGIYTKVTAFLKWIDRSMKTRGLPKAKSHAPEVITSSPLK

Compound | pIC50 (Coagulation factor X) | Anticoagulant activity (Rattus norvegicus) | Anticoagulant activity [1] | further results
CN1CCc2cc(C(=O)N3CCN(S(=O)(=O)c4ccc5cc(Cl)ccc5c4)CC3)oc2C1 | 6.26 | – | – | –
CN1CCc2nc(C(=O)N3CCN(S(=O)(=O)c4ccc5cc(Cl)ccc5c4)CC3)ccc2C1 | 5.66 | – | – | –
O=C(c1cc2c([nH]1)CCNC2)N1CCN(S(=O)(=O)c2ccc3cc(Cl)ccc3c2)CC1 | 5.21 | – | – | –
CN1CCc2sc(C(=O)N3CCN(S(=O)(=O)c4ccc5cc(Cl)ccc5c4)CC3)cc2C1 | 6.72 | – | – | –
O=C(c1cc2c(s1)CCNC2)N1CCN(S(=O)(=O)c2ccc3cc(Cl)ccc3c2)CC1 | 6.57 | – | – | –
CN1CCc2sc(C(=O)N3CCN(S(=O)(=O)c4ccc5cc(Cl)ccc5c4)CC3)nc2C1 | 6.68 | – | – | –
CN1CCc2cc(C(=O)N3CCN(S(=O)(=O)c4ccc5cc(Cl)ccc5c4)CC3)sc2C1 | 6.98 | – | – | –
CN1CCc2nc(C(=O)N3CCN(S(=O)(=O)c4ccc5cc(Cl)ccc5c4)CC3)sc2C1 | – | 10 µM | 6 µM | pIC50 (Prothrombin): 6.25
O=C(c1ccc2c(c1)CCNC2)N1CCN(S(=O)(=O)c2ccc3cc(Cl)ccc3c2)CC1 | 6.19 | – | – | –
CC(C)N1CCc2nc(C(=O)N3CCN(S(=O)(=O)c4ccc5cc(Cl)ccc5c4)CC3C(N)=O)sc2C1 (configuration not stated) | 7.10 | 17.5 µM | 6.6 µM | –
O=C(c1nc2c(s1)CNCC2)N1CCN(S(=O)(=O)c2ccc3cc(Cl)ccc3c2)CC1 | – | 16.1 µM | 11.2 µM | pIC50 (Prothrombin): 5.54
CCN1CCc2nc(C(=O)N3CCN(S(=O)(=O)c4ccc5cc(Cl)ccc5c4)CC3C(N)=O)sc2C1 (configuration not stated) | 6.96 | 14.6 µM | 7.2 µM | –
NC(=O)C1CN(S(=O)(=O)c2ccc3cc(Cl)ccc3c2)CCN1C(=O)c1nc2c(s1)CNCC2 (configuration not stated) | 7.08 | 28.8 µM | 9.7 µM | –
CN1CCc2[nH]c(C(=O)N3CCN(S(=O)(=O)c4ccc5cc(Cl)ccc5c4)CC3)cc2C1 | 6.49 | – | – | –
O=C(c1cc2c(s1)CNCC2)N1CCN(S(=O)(=O)c2ccc3cc(Cl)ccc3c2)CC1 | 6.80 | – | – | –
CN1CCc2nc(C(=O)N3CCN(S(=O)(=O)c4ccc5cc(Cl)ccc5c4)CC3C(N)=O)sc2C1 (configuration not stated) | – | 14 µM | 4.4 µM | inhibition [2]: 67.4%; inhibition [3]: 55.8%; inhibition [4]: 24.7%; pIC50 (Prothrombin): 6.00
O=C(c1ccc2c(n1)CCNC2)N1CCN(S(=O)(=O)c2ccc3cc(Cl)ccc3c2)CC1 | 6.04 | – | – | –

Reference: ChEMBL document CHEMBL1138780, “Synthesis and conformational analysis of a non-amidine factor Xa inhibitor that incorporates 5-methyl-4,5,6,7-tetrahydrothiazolo[5,4-c]pyridine as S4 binding element” (J Med Chem, 2004)
